Published values gathered from unrelated publications.
Protocols differ between the studies behind these lines.

Structure (SMILES) | system | setting | endpoint | result
O=C1c2ccncc2C(=O)c2c1[nH]c1ccccc21 | rat, plasma | intravenous, 1 mg/kg, single dose | AUC(0-inf) | 1.43 µM·h
CC1(CN)CCN(c2cnc3c(Sc4ccncc4Cl)n[nH]c3n2)CC1 | male Sprague-Dawley rat, plasma | intravenous, 2 mg/kg | AUC | 151 ng·h/mL
O=C1CC[C@H](N2Cc3cc(N4CCN(CC5CCN(c6ccc([C@@H]7c8ccc(O)cc8CC[C@@H]7c7ccccc7)cc6)CC5)CC4)ccc3C2=O)C(=O)N1 | female Sprague-Dawley rat, plasma | oral, 20 mg/kg, fasted | AUC(0-t) | 11000 ng·h/mL
O=C(C=Cc1ccccc1)Nc1cc(-c2ccnc(N3CCC(O)CC3)c2)ccn1 | female Sprague-Dawley rat, plasma | intravenous, 5 mg/kg | AUC(0-inf) | 375 ng·h/mL
C=C(F)C(=O)N1CCN(c2nc(OC[C@@H]3CCCN3C)nc3c2CCN(c2cccc4cccc(Cl)c24)C3)C[C@@H]1CC#N | male Sprague-Dawley rat, plasma | intravenous, 5 mg/kg | AUC(0-t) | 1860 ng·h/mL
C[C@H]1[C@@H](O)O[C@@H]2O[C@@]3(C)CC[C@H]4[C@H](C)CC[C@@H]1[C@@]24OO3 | Sprague-Dawley rat, plasma | oral, 10 mg/kg | AUC(0-t) | 197 ng·h/mL
N#C[C@@]12C[C@@H]1[C@@H](n1cnc3c(N[C@@H](C4CCC4)C4CC4)nc(I)nc31)[C@H](O)[C@@H]2O | male Wistar rat, plasma | oral, 3 mg/kg | AUC(0-t) | 66.4 ng·h/mL
Cc1c(C(=O)O)ccc2c3n(nc12)[C@@H]1[C@H](C3)N(CC2CC2)[C@@]2(C(=O)Nc3cc(Cl)ccc32)[C@H]1c1cccc(Cl)c1F | male rat, plasma | oral, 2 mg/kg | AUC(0-inf) | 64.2 µM·h
CC(=Nc1ccc(N=Cc2cnccn2)cc1)N(C)C | male Sprague-Dawley rat, plasma | intravenous, 20 mg/kg | AUC(0-t) | 254 ng·h/mL
COc1ccc2cc3n(c(=O)c2c1OC)CCc1cc2c(cc1-3)OCO2 | male Sprague-Dawley rat, blood | oral, 50 mg/kg | AUC(0-t) | 701 ng·h/mL
